According to ChEMBL document CHEMBL1125713, “Synthesis and antiarrhythmic activity of cis-2,6-dimethyl-alpha,alpha-diaryl-1-piperidinebutanols” (1991):

Key:
Canis familiaris [1] = assay: Antiarrhythmic effect in coronary artery ligated dogs model at a dose of 5 mg/kg, administered intravenously and value noted at 20 min; assay type: functional, Canis lupus familiaris, Heart; details: route intravenous
How it was run: (§1)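 Coronary-ligated dogs with ventricular arrhythmias. Dosing was 5 mg/kg in 10–20 mL isotonic saline, given as an iv infusion over 5 min. Limb lead II ECG was monitored continuously for up to 6 h. Percent normal sinus beats was scored at control, end of dose, 20 min and 1 h. Values are mean ± SEM for three or more animals, mean ± SD for two.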

Canis familiaris [2] = organism: Canis familiaris; assay: Compound was evaluated for the activity rating; assay type: functional, Canis lupus familiaris
How it was run: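 In ligated dogs given 5 mg/kg iv over 5 min, group % normal beats was plotted at end of dose, 20 min and 1 h. The area under this curve minus the control area was divided by the same area for an ideal response (100% normal beats for the whole hour), then multiplied by 100.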

Canis familiaris [3] = assay: Antiarrhythmic effect in coronary artery ligated dog model at a dose of 5 mg/kg, administered intravenously and value noted at 1 hr; assay type: functional, Canis lupus familiaris, Heart; details: route intravenous; how it was run: as §1
Canis familiaris [4] = assay: Antiarrhythmic effect in coronary artery ligated dogs model at a dose of 5 mg/kg, value noted at end dose.; assay type: functional, Canis lupus familiaris, Heart; how it was run: as §1
Canis familiaris [5] = assay: Compound was evaluated for the heart rate effect in normal dogs at a dose of 5 mg/kg, administered intravenously and value noted at 1h.; assay type: functional, Canis lupus familiaris; details: route intravenous
How it was run: (§2)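 Conscious normal dogs, trained and sling-restrained, received the same iv dosing: 5 mg/kg infused over 5 min. Heart rate came from continuous limb lead II ECG at control, end of dose, 20 min and 1 h. Values are mean ± SD for two dogs.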

Canis familiaris [6] = organism: Canis familiaris; assay: Compound was evaluated for the duration of sustained effect; assay type: functional, Canis lupus familiaris
How it was run: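 Normal dogs received 5 mg/kg iv over 5 min, with heart rate tracked by continuous ECG. Dogs above 140 beats/min were followed until the rate fell to 140. The sustained effect was rated long (>2 h), moderate (0.5–2 h) or short (<0.5 h).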

Canis familiaris [7] = assay: Compound was evaluated for the heart rate effect in normal dogs at a dose of 5 mg/kg, administered intravenously and value noted at end dose.; assay type: functional, Canis lupus familiaris; details: route intravenous; how it was run: as §2
Canis familiaris [8] = organism: Canis familiaris; assay: Compound was evaluated for the degree of tachycardia; 160-199; assay type: functional, Canis lupus familiaris
How it was run: (§3)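 Conscious normal dogs received 5 mg/kg iv over 5 min, with heart rate from limb lead II ECG. Tachycardia was graded as severe (≥200 beats/min), moderate (160–199), slight (<160 after a rise of ≥20) or none (change <20 beats/min).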

Canis familiaris [9] = assay: Compound was evaluated for the heart rate effect in normal dogs at a dose of 5 mg/kg, administered intravenously and value noted at 20 min.; assay type: functional, Canis lupus familiaris; details: route intravenous; how it was run: as §2
Canis familiaris [10] = organism: Canis familiaris; assay: Compound was evaluated for the degree of tachycardia.; assay type: functional, Canis lupus familiaris; how it was run: as §3

CC1CCCC(C)N1CCC(C#N)(c1ccccc1)c1ccccc1.Cl (configuration not stated)
Normal beats (Canis familiaris [1]): 72%
Activity rating (Canis familiaris [2]): 70
Normal beats (Canis familiaris [3]): 65%
Normal beats (Canis familiaris [4]): 91%

CC1CCCC(C)N1CCCC(O)(c1ccccc1)c1ccccn1.Cl (configuration not stated) [PIRMENOL HYDROCHLORIDE]
Heart rate (Canis familiaris [5]): 157 beats min-1
Duration (Canis familiaris [6]): >2 h
Normal beats (Canis familiaris [1]): 80%
Heart rate (Canis familiaris [7]): 194 beats min-1
Activity rating (Canis familiaris [2]): 71
Normal beats (Canis familiaris [3]): 59%
Heart rate (Canis familiaris [8]): 160 beats min-1
Heart rate (Canis familiaris [9]): 172 beats min-1
Normal beats (Canis familiaris [4]): 94%

CCC1CCCCN1CCCC(O)(c1ccccc1)c1ccccc1.Cl (configuration not stated)
Normal beats (Canis familiaris [1]): 48%
Activity rating (Canis familiaris [2]): 46
Normal beats (Canis familiaris [3]): 37%
Normal beats (Canis familiaris [4]): 87%

CC1CCCC(C)N1CCCC(O)(c1ccccc1)c1cccnc1.Cl (configuration not stated)
Normal beats (Canis familiaris [1]): 16%
Activity rating (Canis familiaris [2]): 13
Normal beats (Canis familiaris [3]): 6%
Normal beats (Canis familiaris [4]): 43%

CC1CCCC(C)N1CCC(C(N)=O)(c1ccccc1)c1ccccc1.Cl (configuration not stated)
Normal beats (Canis familiaris [1]): 51%
Activity rating (Canis familiaris [2]): 39
Normal beats (Canis familiaris [3]): 83%
Normal beats (Canis familiaris [4]): 64%

CC1CCCC(C)N1CCC(O)(c1ccccc1)c1ccccc1.Cl (configuration not stated)
Heart rate (Canis familiaris [5]): 130 beats min-1
Normal beats (Canis familiaris [1]): 96%
Heart rate (Canis familiaris [7]): 137 beats min-1
Activity rating (Canis familiaris [2]): 86
Normal beats (Canis familiaris [3]): 74%
Heart rate (Canis familiaris [9]): 117 beats min-1
Normal beats (Canis familiaris [4]): 97%

Cl.OC(CCCN1CCCCC1)(c1ccccc1)c1ccccn1 (configuration not stated)
Normal beats (Canis familiaris [1]): 21%
Activity rating (Canis familiaris [2]): 17
Normal beats (Canis familiaris [3]): 8%
Normal beats (Canis familiaris [4]): 97%

Cl.OC(CCCN1CCCCC1)(c1ccccc1)c1ccccc1 [DIPHENIDOL HYDROCHLORIDE]
Heart rate (Canis familiaris [5]): 142 beats min-1
Duration (Canis familiaris [6]): >2 h
Normal beats (Canis familiaris [1]): 54%
Heart rate (Canis familiaris [7]): 200 beats min-1
Activity rating (Canis familiaris [2]): 39
Normal beats (Canis familiaris [3]): 34%
Heart rate (Canis familiaris [8]): 160 beats min-1
Heart rate (Canis familiaris [9]): 155 beats min-1
Normal beats (Canis familiaris [4]): 90%

CC1CCCC(C)N1CCCC(C(N)=O)(c1ccccc1)c1ccccc1.Cl (configuration not stated)
Heart rate (Canis familiaris [5]): 215 beats min-1
Duration (Canis familiaris [6]): >2 h
Normal beats (Canis familiaris [1]): 90%
Heart rate (Canis familiaris [7]): 235 beats min-1
Activity rating (Canis familiaris [2]): 91
Normal beats (Canis familiaris [3]): 94%
Heart rate (Canis familiaris [10]): >200 beats min-1
Heart rate (Canis familiaris [9]): 223 beats min-1
Normal beats (Canis familiaris [4]): 98%

CC1CCCC(C)N1CCCC(O)c1ccccc1.Cl (configuration not stated)
Normal beats (Canis familiaris [1]): 45%
Activity rating (Canis familiaris [2]): 35
Normal beats (Canis familiaris [3]): 10%
Normal beats (Canis familiaris [4]): 99%

CC1CCC(C)N1CCCC(O)(c1ccccc1)c1ccccc1.Cl (configuration not stated)
Heart rate (Canis familiaris [5]): 193 beats min-1
Duration (Canis familiaris [6]): >2 h
Normal beats (Canis familiaris [1]): 39%
Heart rate (Canis familiaris [7]): 243 beats min-1
Activity rating (Canis familiaris [2]): 29
Normal beats (Canis familiaris [3]): 35%
Heart rate (Canis familiaris [10]): >200 beats min-1
Heart rate (Canis familiaris [9]): 218 beats min-1
Normal beats (Canis familiaris [4]): 69%

CC1CCCC(C)N1CC(O)(c1ccccc1)c1ccccc1 (configuration not stated)
Heart rate (Canis familiaris [5]): 96 beats min-1
Normal beats (Canis familiaris [1]): 16%
Heart rate (Canis familiaris [7]): 115 beats min-1
Activity rating (Canis familiaris [2]): 15
Normal beats (Canis familiaris [3]): 16%
Heart rate (Canis familiaris [9]): 92 beats min-1
Normal beats (Canis familiaris [4]): 56%

CC1CCCC(C)N1CCCC(c1ccccc1)c1ccccn1.Cl (configuration not stated)
Normal beats (Canis familiaris [1]): 37%
Activity rating (Canis familiaris [2]): 47
Normal beats (Canis familiaris [3]): 67%
Normal beats (Canis familiaris [4]): 62%

CC(C)N(CCC(C(N)=O)(c1ccccc1)c1ccccn1)C(C)C (configuration not stated) [DISOPYRAMIDE]
Normal beats (Canis familiaris [1]): 60%
Activity rating (Canis familiaris [2]): 49
Normal beats (Canis familiaris [3]): 16%
Normal beats (Canis familiaris [4]): 89%
